Screens (PubChem BioAssay)
SENP1 FRET inh: blocks the human SENP1 SUMO protease catalytic domain; Q9P0U3; recombinant SENP1 catalytic domain, CyPet-SUMO1-YPet FRET cleavage; inhibition, % at 10 µM; 360,000 compounds, 0.21% hits;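 active = inhibition at least 30% at 10 µM, raw YFP signal under a set limit, fluorescence ratio 0.5 to 1.5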
Target sequence (Q9P0U3 419-644 limits assumed): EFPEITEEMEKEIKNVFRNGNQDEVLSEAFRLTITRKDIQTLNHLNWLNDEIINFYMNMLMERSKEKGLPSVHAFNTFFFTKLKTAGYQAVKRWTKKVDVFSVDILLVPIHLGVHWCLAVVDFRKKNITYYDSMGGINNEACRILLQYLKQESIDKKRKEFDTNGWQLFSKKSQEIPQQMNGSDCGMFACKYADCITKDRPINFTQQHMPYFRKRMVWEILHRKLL
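Assay system – human recombinant His6-tagged SENP1 catalytic domain enzyme · Input – SENP1 enzyme, 20 pM final · Buffer or medium – Tris pH 8 buffer plus EDTA, NaCl, BME, BSA, NP40, catalase · Schedule – 50 min reaction at room temperature · Technique – FRET read of cyan and yellow fluorescence · Control set – no-enzyme wells low, DMSO-plus-enzyme wells high control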
SENP8 block-1: blocks the human protease SENP8. purified SENP8, Z-RLRGG-aminoluciferin cleavage, luminescence. 330,000 compounds, 1.2% hits. AID 2540. Q96LD8. inhibition, % at 10 µM; in the data active = inhibition above about 50%
SENP6 inh: SENP6 protease inhibition. Q9GZR1. Recombinant SENP6 catalytic domain, aminoluciferin luminescence. inhibition, % at 10 µM. 330,000 compounds, 1.8% hits. AID 2599;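 active = inhibition above about 50% at the single tested dose, limit read from the data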
SENP8 block-2: blocks human SENP8 cleavage of Nedd8 substrate. inhibition, % at 20 µM. recombinant SENP8, Nedd8 substrate fluorescence. Q96LD8. AID 602440. 360,000 compounds, 0.64% hits; in the data active = inhibition mostly above about 40%, no sharp cut-off; inactive = mostly below about 27%
SENP7 inh: SENP7 protease inhibition; Q9BQF6; recombinant SENP7, Z-RLRGG-aminoluciferin luminescence, 40 min; inhibition, % at 5 µM; 330,000 compounds, 1.5% hits;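 active = inhibition above about 50% at the single test dose, limit read from the data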
SENP8 confirm: confirmation of human SENP8 protease inhibitors; shares compounds with SENP7 inh; Recombinant SENP8, Z-RLRGG-aminoluciferin luminescence, 60 min; inhibition, % at 12.5 µM; 6,200 compounds, 40% hits; AID 488912;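 active = mean inhibition across replicates above about 50%, limit read from the data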
SENP6 confirm: human SENP6 inhibition, confirmed | shares compounds with SENP7 inh | recombinant SENP6, Z-RLRGG-aminoluciferin luminescence | inhibition, % at 12.5 µM | 6,200 compounds, 58% hits | AID 488915
SENP7 confirm: human SENP7 inhibition, confirmed; recombinant SENP7, Z-RLRGG-aminoluciferin luminescence, 40 min; shares compounds with SENP7 inh; inhibition, % at 12.5 µM; 6,200 compounds, 69% hits
Casp3 SENP sel: caspase-3 inhibition (SENP selectivity assay) | shares compounds with SENP7 inh | purified caspase-3, Z-DEVD-aminoluciferin luminescence, 60 min | inhibition, % at 12.5 µM | 6,200 compounds, 60% hits;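 active = mean inhibition above about 50%, limit read from the data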
Target sequence (P42574 28-227 limits assumed): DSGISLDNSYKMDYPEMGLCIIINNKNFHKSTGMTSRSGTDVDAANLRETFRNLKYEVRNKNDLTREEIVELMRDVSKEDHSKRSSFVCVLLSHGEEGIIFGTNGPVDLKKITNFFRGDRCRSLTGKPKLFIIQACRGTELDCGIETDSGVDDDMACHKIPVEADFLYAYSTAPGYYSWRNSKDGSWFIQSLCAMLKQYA
SENP luc ctr: counter-screen for SENP inhibitors: luminescence interference | shares compounds with SENP7 inh | Pre-incubated SENP8/Z-RLRGG-aminoluciferin, luciferase luminescence interference | inhibition, % at 12.5 µM | 6,200 compounds, 39% hits | AID 488919;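 active = mean inhibition above about 50% when retested at one dose, limit read from the data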
A number is an active result; - = inactive; . = no result given. Only some compounds are listed: those with a hit (about 2.5% of all), similar ones and a draw of the others.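 Rule for the calls, unless noted: active = mean inhibition above about 50% in the one-dose retest (limit read from the data); inactive = the rest.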

SMILES | SENP1 FRET inh | SENP8 block-1 | SENP6 inh | SENP8 block-2 | SENP7 inh | SENP8 confirm | SENP6 confirm | SENP7 confirm | Casp3 SENP sel | SENP luc ctr
O=C(O/N=C(\c1ccccc1)c1ccncc1)c1ccccc1Cl | - | - | - | - | - | . | . | . | . | .
Cc1nc2nc(-c3ccc(F)cc3)cn2nc1C | - | 71 | 67 | - | - | - | 92 | 100 | 97 | 54
Cc1c(C#N)c(O)n(CCO)c(=O)c1N=Nc1ccc(S(N)(=O)=O)cc1 | - | - | - | - | - | . | . | . | . | .
Cc1ccc(NC(=S)N/N=C/c2c(C)nn(-c3ccccc3)c2N2CCCC2)cc1 | - | - | - | - | - | . | . | . | . | .
O=C(c1ccccc1)c1cc2ccc(O)cc2oc1=O | - | 96 | 95 | - | 98 | 98 | 99 | 102 | 98 | 96
Cc1ccsc1C(=O)OCC(=O)c1ccc(OC(F)F)cc1 | - | 94 | 95 | - | 97 | 69 | 91 | 102 | 92 | -
Nc1c(C(=O)NCc2ccccc2)c2nc3ccccc3nc2n1CCCN1CCOCC1 | - | 62.9 | 74.3 | - | - | - | - | - | - | -
O=C(Oc1ccc2ccccc2c1Cl)N1CCCC1 | - | - | 73 | - | 57 | - | 52 | 84 | 53 | 59
Cc1ccc(O)c(-c2cc(-c3ccc(F)cc3)no2)c1 | - | 57 | 77 | - | 81 | - | 68 | 56 | 68 | -
c1c2c(cc3sc(N4CCOCC4)nc13)OCO2 | - | 76 | 60 | - | 89 | 85 | 86 | 99 | 95 | 88
O=C1c2ccccc2C(=O)C1c1ccc(Br)cc1 | - | 93 | 94 | - | - | 96 | 94 | 100 | 89 | 95
CCOC(=O)C1CCN(c2c(NCCCN(CC)c3ccccc3)c(=O)c2=O)CC1 | - | - | - | - | - | . | . | . | . | .
COc1ccc(-c2cc3nc[nH]c(=O)c3s2)cc1 | - | - | - | - | - | . | . | . | . | .
CCOC(=O)c1ccc(-c2ccc3c(c2)CCC3)nc1C | - | 53 | 60 | - | 70 | 57 | 57 | 80 | - | -
CCCNC(=O)C1(C)CCCN(Cc2ccccc2N(C)C)C1 (centres undefined) | - | . | . | - | . | . | . | . | . | .
COc1ccc(/C=C2\CCc3ccccc3C2=O)cc1OC | - | - | 52 | - | - | 69 | 62 | 62 | - | -
Cc1ccsc1/C=C/c1ccc2cccc(O)c2n1 | - | 86 | 94 | - | 91 | 95 | 97 | 101 | 91 | 84
Cc1nn(C(C)C(=O)NCCc2ccccc2)c(=O)c2cc3occc3n12 (centres undefined) | - | - | - | - | - | . | . | . | . | .
Cc1cc(O)ccc1Nc1nc(-c2cccs2)cs1 | - | 70 | 70 | - | - | - | 95 | 100 | 78 | 94
COc1ccc(/C(C)=N/OCC(=O)Nc2nc3ccccc3s2)cc1OC | - | - | 53 | - | - | - | - | 64 | - | -
C/C(=N\OCC(=O)Nc1nc2ccccc2s1)c1ccccc1 | - | - | - | - | - | . | . | . | . | .
CC(C(=O)O)c1ccc(N2Cc3ccccc3C2=O)cc1 (centres undefined) | - | - | 54.2 | - | - | - | - | 72.5 | 77.9 | 55.2
O=c1c2ccccc2nc2sc(Nc3cccc(Cl)c3)nn12 | - | - | - | - | - | . | . | . | . | .
COc1ccc(-c2csc(Nc3cccc(C)n3)n2)cc1 | - | 87.7 | 90.4 | - | 81.2 | - | 81.1 | 96.3 | 53.7 | -
CCCCn1c(O)c(N=Nc2ccccn2)c2ccccc21 | - | - | - | - | - | . | . | . | . | .
Cc1cnc(C(=O)Nc2cccc3ncccc23)cn1 | - | - | - | - | - | . | . | . | . | .
Cc1ccn(-c2cc(O)c(-n3ccc(C)n3)cc2O)n1 | - | - | - | - | - | . | . | . | . | .
CCn1nccc1NC(=O)c1csc([C@H]2C[C@H](O)[C@@H](CO)O2)n1 | - | . | . | - | . | . | . | . | . | .
